# Reference: ChEMBL document CHEMBL4002606, “Discovery of FZU-03,010 as a self-assembling anticancer amphiphile for acute myeloid leukemia” (Bioorg Med Chem Lett, 2017)
# Activity calls are given as the source filed them. No cut-off for these calls is given here.
# Legend:
# [1] = tested on: HL-60; experiment: Growth inhibition of human HL60 cells at 0.63 uM after 48 hrs by MTT assay relative to control; assay type: functional; conditions: for inhibition of growth at 0.63 µM: HL-60, 48 h, read-out: GI
# [2] = tested on: HL-60; experiment: Growth inhibition of human HL60 cells at 1.25 uM after 48 hrs by MTT assay relative to control; assay type: functional; conditions: for inhibition of growth at 1.25 µM: HL-60, 48 h, read-out: GI
# [3] = tested on: HL-60; experiment: Growth inhibition of human HL60 cells at 2.5 uM after 48 hrs by MTT assay relative to control; assay type: functional; conditions: for inhibition of growth at 2.5 µM: HL-60, 48 h, read-out: GI
# [4] = tested on: HL-60; experiment: Growth inhibition of human HL60 cells at 5 uM after 48 hrs by MTT assay relative to control; assay type: functional; conditions: for inhibition of growth at 5 µM: HL-60, 48 h, read-out: GI
# [5] = tested on: HL-60; experiment: Growth inhibition of human HL60 cells at 10 uM after 48 hrs by MTT assay relative to control; assay type: functional; conditions: for inhibition of growth at 10 µM: HL-60, 48 h, read-out: GI
# [6] = tested on: HL-60; experiment: Growth inhibition of human HL60 cells at 20 uM after 48 hrs by MTT assay relative to control; assay type: functional; conditions: for inhibition of growth at 20 µM: HL-60, 48 h, read-out: GI
# [7] = tested on: HL-60; experiment: Growth inhibition of human HL60 cells at 40 uM after 48 hrs by MTT assay relative to control; assay type: functional; conditions: for inhibition of growth at 40 µM: HL-60, 48 h, read-out: GI
# [8] = tested on: HL-60; experiment: Growth inhibition of human HL60 cells after 48 hrs by MTT assay; assay type: functional, cell-based; conditions: HL-60, 48 h
# Method in brief: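 HL-60 human promyelocytic leukemia cells; proliferation inhibition of the cells measured and reported as IC50; values are mean ± SE of at least three independent experiments.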
# [9] = tested on: HL-60; experiment: Induction of apoptosis in human HL60 cells assessed as live cells at 80 uM after 24 hrs by Annexin V-PE/7AAD staining based flow cytometry (reference value: 90.9%); assay type: functional
# [10] = tested on: HL-60; experiment: Induction of apoptosis in human HL60 cells assessed as early apoptotic cells at 80 uM after 24 hrs by Annexin V-PE/7AAD staining based flow cytometry (reference value: 4.42%); assay type: functional
# [11] = tested on: HL-60; experiment: Induction of apoptosis in human HL60 cells assessed as late apoptotic cells at 80 uM after 24 hrs by Annexin V-PE/7AAD staining based flow cytometry (reference value: 3.64%); assay type: functional
# [12] = tested on: HL-60; experiment: Induction of apoptosis in human HL60 cells assessed as necrotic cells at 80 uM after 24 hrs by Annexin V-PE/7AAD staining based flow cytometry (reference value: 1.08%); assay type: functional
# [13] = tested on: HL-60; experiment: Induction of apoptosis in human HL60 cells assessed as downregulation of procaspase-3 expression after 24 hrs by Western blot method; assay type: functional, cell-based
# Method in brief: (§1)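 HL-60 cells treated at different concentrations; lysates probed with specific antibodies against procaspase-3, cleaved caspase-9, PARP, Bcl-2, phospho-P70S6K and phospho-Akt; actin used as loading control.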
# [14] = tested on: HL-60; experiment: Induction of apoptosis in human HL60 cells assessed as caspase-9 cleavage after 24 hrs by Western blot method; assay type: functional, cell-based; method in brief: as §1
# [15] = tested on: HL-60; experiment: Induction of apoptosis in human HL60 cells assessed as PARP cleavage up to 80 uM after 24 hrs by Western blot method; assay type: functional, cell-based; method in brief: as §1
# [16] = tested on: HL-60; experiment: Induction of apoptosis in human HL60 cells assessed as downregulation of Bcl2 expression up to 80 uM after 24 hrs by Western blot method; assay type: functional, cell-based; method in brief: as §1
# [17] = organism: Homo sapiens; experiment: Inhibition of PI3K in human HL60 cells assessed as reduction in Akt phosphorylation at Ser473-residue up to 80 uM after 24 hrs by Western blot method; assay type: cell-based; method in brief: as §1
# [18] = biological target: Serine/threonine-protein kinase mTOR (Homo sapiens) (UniProt P42345); experiment: Inhibition of mTOR in human HL60 cells assessed as reduction in P70S6K phosphorylation at Thr389-residue up to 80 uM after 24 hrs by Western blot method; assay type: cell-based; method in brief: as §1
# [19] = Aqueous solubility of the compound in water by HPLC method; assay type: physicochemical
# [20] = tested on: HL-60; experiment: Induction of apoptosis in human HL60 cells assessed as live cells at 10 uM after 24 hrs by Annexin V-PE/7AAD staining based flow cytometry (reference value: 90.9%); assay type: functional
# [21] = tested on: HL-60; experiment: Induction of apoptosis in human HL60 cells assessed as early apoptotic cells at 10 uM after 24 hrs by Annexin V-PE/7AAD staining based flow cytometry (reference value: 4.42%); assay type: functional
# [22] = tested on: HL-60; experiment: Induction of apoptosis in human HL60 cells assessed as late apoptotic cells at 10 uM after 24 hrs by Annexin V-PE/7AAD staining based flow cytometry (reference value: 3.64%); assay type: functional
# [23] = tested on: HL-60; experiment: Induction of apoptosis in human HL60 cells assessed as necrotic cells at 10 uM after 24 hrs by Annexin V-PE/7AAD staining based flow cytometry (reference value: 1.08%); assay type: functional
# [24] = tested on: HL-60; experiment: Induction of apoptosis in human HL60 cells assessed as PARP cleavage up to 10 uM after 24 hrs by Western blot method; assay type: functional, cell-based; method in brief: as §1
# [25] = tested on: HL-60; experiment: Induction of apoptosis in human HL60 cells assessed as downregulation of Bcl2 expression up to 10 uM after 24 hrs by Western blot method; assay type: functional, cell-based; method in brief: as §1
# [26] = organism: Homo sapiens; experiment: Inhibition of PI3K in human HL60 cells assessed as reduction in Akt phosphorylation at Ser473-residue up to 10 uM after 24 hrs by Western blot method; assay type: cell-based; method in brief: as §1
# [27] = biological target: Serine/threonine-protein kinase mTOR (Homo sapiens) (UniProt P42345); experiment: Inhibition of mTOR in human HL60 cells assessed as reduction in P70S6K phosphorylation at Thr389-residue up to 10 uM after 24 hrs by Western blot method; assay type: cell-based; method in brief: as §1
IC50 [8],Compound,inhibition of growth at 0.63 µM [1],inhibition of growth at 1.25 µM [2],inhibition of growth at 2.5 µM [3],inhibition of growth at 5 µM [4],inhibition of growth at 10 µM [5],inhibition of growth at 20 µM [6],inhibition of growth at 40 µM [7],growth inhibition (GI) [1],Activity [13],Activity [14],other results
7.04 µM,C[C@H]1[C@H](C)CC[C@]2(C(=O)N(CCO)CCO)CC[C@]3(C)C(=CC[C@@H]4[C@@]5(C)CCC(=O)C(C)(C)[C@@H]5CC[C@]43C)[C@H]12,9.32%,8.43%,12.4%,26.7%,53.7%,86.5%,92.7%,–,–,–,–
> 40 µM,C=CCNc1nc2c(s1)C[C@]1(C)[C@H]3CC=C4[C@@H]5[C@@H](C)[C@H](C)CC[C@]5(C(=O)O)CC[C@@]4(C)[C@]3(C)CC[C@H]1C2(C)C,–,0.33%,4.73%,13.4%,20.3%,34.7%,49.8%,inactive,–,–,–
> 40 µM,C[C@H]1[C@H](C)CC[C@]2(C(=O)O)CC[C@]3(C)C(=CC[C@@H]4[C@@]5(C)CC[C@H](O)C(C)(C)[C@@H]5CC[C@]43C)[C@H]12 [URSOLIC ACID],–,–,–,–,–,–,–,inactive,Dose-dependent effect,Dose-dependent effect,growth inhibition (GI) [2]: inactive; growth inhibition (GI) [3]: inactive; growth inhibition (GI) [4]: inactive; growth inhibition (GI) [5]: inactive; growth inhibition (GI) [6]: inactive; growth inhibition (GI) [7]: inactive; Activity [9]: 83.4%; Activity [10]: 13.3%; Activity [11]: 2.43%; Activity [12]: 0.835%; Activity [15]: Active; Activity [16]: inactive; inhibition [17]: Active; inhibition [18]: Active
5.44 µM,C[C@H]1[C@H](C)CC[C@]2(C(=O)O)CC[C@]3(C)C(=CC[C@@H]4[C@@]5(C)C/C(=C/O)C(=O)C(C)(C)[C@@H]5CC[C@]43C)[C@H]12,9.03%,18.5%,33.9%,50.3%,67%,72.4%,89.8%,–,–,–,–
–,C[C@H]1[C@H](C)CC[C@]2(C(=O)N3CCNCC3)CC[C@]3(C)C(=CC[C@@H]4[C@@]5(C)Cc6cn[nH]c6C(C)(C)[C@@H]5CC[C@]43C)[C@H]12.Cl,–,–,–,–,–,–,–,–,–,–,solubility [19]: > 150 µg/mL
6.26 µM,C[C@H]1[C@H](C)CC[C@]2(C(=O)O)CC[C@]3(C)C(=CC[C@@H]4[C@@]5(C)Cc6c[nH]nc6C(C)(C)[C@@H]5CC[C@]43C)[C@H]12,5.36%,7.54%,8.55%,16.3%,79.5%,93.2%,94.7%,–,Dose-dependent effect,Dose-dependent effect,Activity [20]: 76.3%; Activity [21]: 19.5%; Activity [22]: 3.98%; Activity [23]: 0.231%; Activity [24]: Active; Activity [25]: Active; inhibition [26]: Active; inhibition [27]: Active
